Test results taken from ChEMBL document CHEMBL4020708, “Studies of CDK 8/19 inhibitors: Discovery of novel and selective CDK8/19 dual inhibitors and elimination of their CYP3A4 time-dependent inhibition potential” (Bioorg Med Chem, 2017).
Values after ≈ are worked out from the molar mass of the structure shown. Active and inactive are the calls of the source. The calls are words filed in the database; no cut-off is given here.

Columns and labels:
[1] = target: CDK8/Cyclin C (Homo sapiens, UniProt P49336); assay: Inhibition of kinase tracer 236 binding to full length N terminal GST-tagged human CDK8 (1 to 464 end residues) /CycC ( 1 to 283 end residues) expressed in baculovirus expression system after 60 min by TR-FRET assay
Chain of CDK8/Cyclin C (P49336 whole entry): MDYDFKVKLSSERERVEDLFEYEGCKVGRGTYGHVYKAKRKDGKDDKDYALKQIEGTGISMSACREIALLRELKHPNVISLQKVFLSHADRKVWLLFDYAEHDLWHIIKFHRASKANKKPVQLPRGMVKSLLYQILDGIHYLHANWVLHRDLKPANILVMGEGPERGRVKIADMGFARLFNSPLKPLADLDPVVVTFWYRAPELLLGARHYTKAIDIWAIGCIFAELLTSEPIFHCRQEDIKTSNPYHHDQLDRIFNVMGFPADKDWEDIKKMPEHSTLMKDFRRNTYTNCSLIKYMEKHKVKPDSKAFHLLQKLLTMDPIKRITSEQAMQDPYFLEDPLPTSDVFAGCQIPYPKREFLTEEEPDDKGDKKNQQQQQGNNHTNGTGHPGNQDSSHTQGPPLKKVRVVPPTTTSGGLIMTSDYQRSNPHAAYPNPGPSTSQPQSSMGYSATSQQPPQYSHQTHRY
Chain of CDK8/Cyclin C (P24863 whole entry, further chain): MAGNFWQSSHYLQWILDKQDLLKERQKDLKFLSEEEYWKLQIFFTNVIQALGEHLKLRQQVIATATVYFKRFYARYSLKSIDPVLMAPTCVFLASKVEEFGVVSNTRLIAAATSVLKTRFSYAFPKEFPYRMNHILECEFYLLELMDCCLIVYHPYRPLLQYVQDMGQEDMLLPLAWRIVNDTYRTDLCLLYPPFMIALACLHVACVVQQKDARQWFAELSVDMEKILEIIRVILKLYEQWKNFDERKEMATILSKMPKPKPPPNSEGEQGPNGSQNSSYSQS
In short: (§1)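 TR-FRET ligand displacement using 20 nM GST-CDK8/CycC or GST-CDK19/CycC, 20 nM Kinase Tracer 236 and Tb-anti-GST antibody. Buffer 25 mM HEPES, 10 mM MgCl₂, 2 mM DTT, 0.01% Tween-20. Incubated 60 min at rt.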

[2] = target: Cyclin-C/Cyclin-dependent kinase 19 (Homo sapiens, UniProt Q9BWU1); assay: Inhibition of kinase tracer 236 binding to GST-tagged CDK19/CycC (unknown origin) after 60 min by TR-FRET assay; type: protein-complex assay; in short: as §1
Chain of Cyclin-C/Cyclin-dependent kinase 19 (Q9BWU1 whole entry): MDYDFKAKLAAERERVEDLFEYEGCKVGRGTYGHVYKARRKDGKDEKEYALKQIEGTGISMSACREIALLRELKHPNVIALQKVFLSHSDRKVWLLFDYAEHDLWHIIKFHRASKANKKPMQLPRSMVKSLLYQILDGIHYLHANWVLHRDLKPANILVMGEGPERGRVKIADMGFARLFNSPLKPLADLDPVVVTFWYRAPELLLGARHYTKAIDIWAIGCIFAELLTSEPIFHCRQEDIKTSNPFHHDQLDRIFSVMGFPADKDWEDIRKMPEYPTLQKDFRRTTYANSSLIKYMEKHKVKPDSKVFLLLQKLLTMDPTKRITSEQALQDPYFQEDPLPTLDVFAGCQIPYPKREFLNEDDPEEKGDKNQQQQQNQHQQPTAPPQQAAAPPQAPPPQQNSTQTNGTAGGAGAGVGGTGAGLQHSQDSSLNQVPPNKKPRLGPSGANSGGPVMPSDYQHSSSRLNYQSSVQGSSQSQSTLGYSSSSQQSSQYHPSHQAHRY
Chain of Cyclin-C/Cyclin-dependent kinase 19 (P24863 whole entry, further chain): as the sequence (P24863 whole entry, further chain) above

[3] = target: T1, Cyclin-dependent kinase 8 (Homo sapiens, UniProt P49336); assay: Inhibition of CDK8 in human SW480 cells assessed as reduction in IFN-gamma induced STAT1 phosphorylation at Ser727 residues preincubated for 2 hrs followed by IFN-gamma addition measured after 1 hr by In-cell western assay; type: cell-based
T1 sequence (P49336 whole entry): as the sequence (P49336 whole entry) above
In short: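 SW480 cells kept in L-15 with 10% FBS at 37 °C and plated at 6000 cells/well overnight. Compound applied 2 h, then 10 ng/mL IFN-γ for 1 h. Cells fixed, permeabilized and blocked, then probed overnight at 4 °C with anti-pSTAT1 Ser727. IRDye 800CW secondary plus DRAQ5 for DNA, Odyssey imaging.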

[4] = target: CYP3A4 (Homo sapiens, UniProt P08684); assay: Time-dependent inhibition of CYP3A4 in human liver microsomes assessed as reduction in testosterone to 6beta-hydroxytestosterone conversion by measuring remaining activity at 30 uM preincubated for 60 mins followed by testosterone addition measured after 20 mins in presence of NADPH by UPLC analysis relative to control; type: ADME; conditions: probe testosterone (6beta-hydroxylation), read-out: Activity
Chain of CYP3A4 (P08684 whole entry): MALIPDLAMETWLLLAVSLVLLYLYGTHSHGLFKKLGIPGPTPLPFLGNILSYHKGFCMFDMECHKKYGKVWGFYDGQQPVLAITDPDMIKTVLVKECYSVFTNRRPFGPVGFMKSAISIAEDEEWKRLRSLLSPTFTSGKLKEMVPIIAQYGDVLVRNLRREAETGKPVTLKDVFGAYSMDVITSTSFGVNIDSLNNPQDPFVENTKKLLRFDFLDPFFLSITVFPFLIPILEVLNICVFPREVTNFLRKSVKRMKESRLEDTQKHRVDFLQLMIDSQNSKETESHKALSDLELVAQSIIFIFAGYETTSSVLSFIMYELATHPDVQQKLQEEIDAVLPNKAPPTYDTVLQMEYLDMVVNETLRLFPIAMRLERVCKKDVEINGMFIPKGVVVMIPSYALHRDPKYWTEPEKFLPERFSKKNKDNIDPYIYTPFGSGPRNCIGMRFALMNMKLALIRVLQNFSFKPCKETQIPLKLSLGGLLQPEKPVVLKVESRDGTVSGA
In short: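 Compound at 30 μM preincubated with human liver microsomes in phosphate buffer pH 7.4 at 37 °C for 0 or 60 min with an NADPH-generating system. Testosterone then added for 20 min, and 6β-hydroxytestosterone measured by UPLC. Activity expressed as % of DMSO control; % remaining taken after 60 min preincubation.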

[5] = Total clearance in mouse at 1 mg/kg, po administered as cassette dose measured up to 8 hrs by LC/MS/MS analysis; type: ADME, organism-based; conditions: in vivo
[6] = Cmax in mouse at 1 mg/kg, po administered as cassette dose measured up to 8 hrs by LC/MS/MS analysis; type: ADME, organism-based; design: dose 1 mg/kg, route oral; conditions: in vivo
In short: (§2)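 Cassette dosing to non-fasted mice, 1 mg/kg po (0–8 h). Plasma obtained from blood by centrifugation, deproteinized with acetonitrile, centrifuged, and the supernatant analysed by LC/MS/MS.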

[7] = AUC (0 to 8 hrs) in mouse at 1 mg/kg, po administered as cassette dose by LC/MS/MS analysis; type: ADME, organism-based; design: time < 8 hr, dose 1 mg/kg, route oral; conditions: in vivo; in short: as §2
[8] = MRT in mouse at 1 mg/kg, po administered as cassette dose measured up to 8 hrs by LC/MS/MS analysis; type: ADME, organism-based; conditions: in vivo; in short: as §2
[9] = Oral bioavailability in mouse at 1 mg/kg administered as cassette dose measured up to 8 hrs by LC/MS/MS analysis; type: ADME, organism-based; conditions: in vivo
In short: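 Bioavailability from mouse cassette dosing, 0.1 mg/kg iv and 1 mg/kg po, non-fasted animals. Plasma was deproteinized with acetonitrile and compound quantified by LC/MS/MS.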

[10] = system: Liver; assay: Intrinsic clearance in human liver microsomes at 1 umol/L after 15 to 30 mins in presence of NADPH by LC/MS/MS analysis; type: ADME, microsome; conditions: 1 µM
In short: (§3)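 Human or mouse liver microsomes at 0.2 mg/mL protein in 50 mmol/L phosphate buffer pH 7.4 with 1 μmol/L compound. Reaction started with an NADPH-generating system and stopped at 15 and 30 min with acetonitrile. LC/MS/MS readout. Intrinsic clearance taken as initial metabolic velocity (slope of concentration-time) divided by compound concentration.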

[11] = system: Liver; assay: Intrinsic clearance in mouse liver microsomes at 1 umol/L after 15 to 30 mins in presence of NADPH by LC/MS/MS analysis; type: ADME, microsome; conditions: 1 µM; in short: as §3
[12] = Solubility of the compound at pH 6.8; type: physicochemical; conditions: buffer
In short: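 Compound added from DMSO solution to JP 2nd disintegration fluid (pH 6.8) and incubated. Precipitate removed by filtration, and filtrate concentration measured by plate reader or HPLC.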

[13] = system: Plasma; assay: Drug metabolism in mouse plasma assessed as formation of (E)-3-(4-(1H-pyrazol-4-yl)pyridin-3-yl)-N-(4-(morpholinomethyl)phenyl)acrylamide at 1 mg/kg, po administered as cassette dose measured up to 8 hrs by LC/MS/MS analysis; type: ADME, organism-based; conditions: in vivo; in short: as §2
[14] = system: Plasma; assay: Drug metabolism in mouse plasma assessed as formation of (E)-4-(1-methyl-1H-pyrazol-4-yl)-3-(3-(4-(morpholinomethyl)phenylamino)-3-oxoprop-1-enyl)pyridine 1-oxide at 1 mg/kg, po administered as cassette dose measured up to 8 hrs by LC/MS/MS analysis; type: ADME, organism-based; conditions: in vivo; in short: as §2
[15] = system: Plasma; assay: Drug metabolism in mouse plasma assessed as formation of (E)-3-(4-(1-methyl-1H-pyrazol-4-yl)pyridin-3-yl)-N-(4-((3-oxomorpholino)methyl)phenyl)acrylamide at 1 mg/kg, po administered as cassette dose measured up to 8 hrs by LC/MS/MS analysis; type: ADME, organism-based; conditions: in vivo; in short: as §2
[16] = system: Plasma; assay: Drug metabolism in mouse plasma assessed as formation of (E)-N-(4-((2-hydroxyethylamino)methyl)phenyl)-3-(4-(1-methyl-1H-pyrazol-4-yl)pyridin-3-yl)acrylamide at 1 mg/kg, po administered as cassette dose measured up to 8 hrs by LC/MS/MS analysis; type: ADME, organism-based; conditions: in vivo; in short: as §2
[17] = target: T1, Cyclin-dependent kinase 8; assay: Inhibition of CDK8 in human SW480 cells assessed as reduction in STAT1 phosphorylation at Ser727 residues up to 30 nM after 1 day by Western blot method; type: cell-based
In short: (§4)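 Cell pellets were lysed in 62.5 mM Tris-Cl (pH 7.5), 1% SDS and 5% glycerol, then boiled at 95 °C for 5 min. 5 ug total protein was run on SDS-polyacrylamide gels, transferred and probed for total STAT1 and phospho-STAT1 Ser727. Detection used HRP-conjugated secondary antibodies and ECL plus chemiluminescence.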

[18] = system: RPMI-8226; assay: Antiproliferative activity against human RPMI8226 cells after 168 hrs by Celltiter-Glo luminescent assay; type: functional; conditions: RPMI-8226, 168 h
In short: (§5)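 Cells seeded at 5×10^2 per well. Compound added 24 h later at an appropriate concentration and incubated 168 h. Viability read by CellTiter-Glo luminescence after 20 min. Nuclear count by CyQuant Direct fluorescence after 1 h.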

[19] = system: EOL1; assay: Antiproliferative activity against human EOL-1 cells after 168 hrs by Celltiter-Glo luminescent assay; type: functional; conditions: EOL1, 168 h; in short: as §5
[20] = system: RPMI-8226; assay: Antitumor activity against human RPMI8226 cells xenografted in C.B17/Icr-scid/scid Jcl mouse assessed as tumor growth at 15 mg/kg, po bid after 2 weeks relative to control; type: functional
In short: (§6)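 Female C.B17/Icr-scid/scid Jcl mice, five weeks old, implanted sc in one flank with 1×10^7 RPMI-8226 cells in HBSS:Matrigel 1:1. When tumors reached about 80–140 mm³, dosed po b.i.d. at 15 or 30 mg/kg for 14 days. Caliper volume (0.5×length×width²) and body weight measured twice weekly. Tumor growth expressed as T/C vs vehicle. Mean ± se.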

[21] = system: RPMI-8226; assay: Antitumor activity against human RPMI8226 cells xenografted in C.B17/Icr-scid/scid Jcl mouse assessed as tumor growth at 30 mg/kg, po bid after 2 weeks relative to control; type: functional; in short: as §6
[22] = system: Mus musculus; assay: Toxicity in C.B17/Icr-scid/scid Jcl mouse xenografted with human RPMI8226 cells assessed as change in body weight at 15 mg/kg, po bid after 2 weeks; type: organism-based; conditions: in vivo, 336 h; in short: as §6
[23] = system: Mus musculus; assay: Toxicity in C.B17/Icr-scid/scid Jcl mouse xenografted with human RPMI8226 cells assessed as change in body weight at 30 mg/kg, po bid after 2 weeks relative to control; type: organism-based; conditions: in vivo, 336 h; in short: as §6
[24] = system: Mus musculus; assay: In vivo inhibition of STAT1 phosphorylation at Ser727 residues in C.B17/Icr-scid/scid Jcl mouse xenografted with human RPMI8226 cells at 15 to 30 mg/kg, po bid treated for 2 weeks measured over 2 to 8 hrs post dose by Western blot analysis; type: functional, organism-based
In short: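 Xenografted mice dosed po b.i.d. at 15 or 30 mg/kg for 2 weeks, sampled 2 h and 8 h post-dose on the final day. Samples lysed in Tris-SDS-glycerol buffer and boiled 95 °C for 5 min. 5 ug protein run on SDS-PAGE and blotted for STAT1 and phospho-STAT1 Ser727. HRP secondary with ECL detection.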

[25] = target: T1, Cyclin-dependent kinase 8; assay: Inhibition of CDK8 in human EOL1 cells assessed as reduction in STAT1 phosphorylation at Ser727 residues up to 30 nM after 1 day by Western blot method; type: cell-based; in short: as §4
[26] = target: T1, Cyclin-dependent kinase 8; assay: Inhibition of CDK8 in human RPMI8226 cells assessed as reduction in STAT1 phosphorylation at Ser727 residues up to 30 nM after 1 day by Western blot method; type: cell-based; in short: as §4

| Compound | IC50 [1] [nM] | EC50 [3] [nM] | activity at 20 min, 30 µM [4] [%] | Cmax [6] [ng/mL] | AUC(0-t) at 8 h [7] [ng·h/mL] | MRT [8] [h] | bioavailability [9] [%] | microsomal intrinsic clearance [10] [µL/min/mg] | intrinsic clearance [11] [µL/min/mg] | solubility [12] [µg/mL] | further results |
| --- | --- | --- | --- | --- | --- | --- | --- | --- | --- | --- | --- |
| Cn1cc(-c2ccncc2/C=C/C(=O)Nc2ccc(CN3CCOCC3)cc2)cn1 | 6.5 | 13 | 81 | 47.5 | 76.9 | 1.5 | 21.9 | 22 | 77 | 68 (≈ 169 µM) | IC50 [2]: 15 nM; CL/F [5]: 49.5 mL/min/kg; Drug metabolism [13]: Metabolite_Detected; Drug metabolism [14]: Metabolite_Detected; Drug metabolism [15]: Metabolite_Detected; Drug metabolism [16]: Metabolite_Detected |
| O=C(/C=C/c1cnccc1-c1cnn(C2CC2)c1)Nc1ccc(CN2CC(F)(F)C2)cc1 | 2.5 | 8.4 | 99 | 321 | 370 | 1.6 | 22.5 | 15 | 97 | 30 (≈ 68.9 µM) | inhibition [17]: Active; GI50 [18]: 21 nM; GI50 [19]: 6.5 nM; T/C [20]: 29%; T/C [21]: -2%; Activity [22]: Non-Toxic; Activity [23]: 12%; inhibition [24]: Active; inhibition [25]: Active; inhibition [26]: Active |
